Measurements taken from article PMC8764296 (International Journal of Nanomedicine, 2022).

Experiment: Liver microsomal stability
Format: in vitro ADME
Conditions: mouse liver microsomes 0.5 mg/mL, 50 μM, 37 °C, 4 hours incubation
Procedure, shortened: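 Compound at 50 μM (in vehicle or micelles), with coumarin as control, was preincubated 5 min at 37 °C with mouse liver microsomes (0.5 mg/mL) in PBS pH 7.4. Reactions were started with an NADPH-generating system (3 mM NADPH, 7.2 mM MgCl2, 6 mM G6P, 3 unit G6PDH) and sampled at 0, 5, 30 min and 1, 2, 4 h. Samples were DMSO-extracted for HPLC. ke from lnC versus t gave t1/2 and CL. Triplicate, mean and SD.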

O=c1ccc2ccccc2o1 [Coumarin]
level remaining in liver microsome: 10.7 ± 2.2%
